# Publication PMC2996727 (Biochemistry, 2009)
# Molecular target: T1, YfcG (Escherichia coli, UniProt P77526)
# T1 sequence (P77526 1-215): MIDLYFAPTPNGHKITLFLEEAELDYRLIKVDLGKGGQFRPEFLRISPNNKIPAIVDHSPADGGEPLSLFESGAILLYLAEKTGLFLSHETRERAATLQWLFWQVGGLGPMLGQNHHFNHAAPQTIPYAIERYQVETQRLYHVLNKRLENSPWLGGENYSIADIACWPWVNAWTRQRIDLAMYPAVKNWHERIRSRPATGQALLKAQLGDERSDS
# Experiment: intrinsic fluorescence titration
# Format: binding
# Method in brief: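 Purified enzyme titrated with thiol and disulfide ligands at 25 °C, monitoring the protein's intrinsic fluorescence; dissociation constants derived from the titration.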
smiles,measurement,value
N[C@@H](CCC(=O)N[C@@H](CS(=O)(=O)O)C(=O)NCC(=O)O)C(=O)O [GSO3^−],Kd,23 ± 5 µM
